In ChEMBL document CHEMBL3621107, “Ring fusion strategy for synthesis and lead optimization of sulfur-substituted anthra[1,2-c][1,2,5]thiadiazole-6,11-dione derivatives as promising scaffold of antitumor agents” (Eur J Med Chem, 2015):

Tests used:
Type in all cases: functional
[1] = tested on: OVCAR-5; assay: Cytotoxicity against human OVCAR5 cells after 48 hrs by SRB assay; conditions: OVCAR-5, 48 h
Summary of the method: (§1)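 Second-stage NCI-60 panel run by the NCI Developmental Therapeutics Program, covering nine tumour subpanels. Five concentrations were tested: 0.01, 0.1, 1, 10 and 100 μM. Percentage growth at each level was plotted against log10 drug concentration. GI50, TGI and LC50 were read from these dose-response curves. Subpanel MID values were divided into the full-panel MID to give selectivity ratios.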

[2] = tested on: 786-0; assay: Cytotoxicity against human 786-0 cells after 48 hrs by SRB assay; conditions: 786-0, 48 h
Summary of the method: (§2)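 NCI-60 human tumour cell panel screen, second stage, run by the NCI Developmental Therapeutics Program. Compounds were tested at five concentrations (0.01, 0.1, 1, 10 and 100 μM). Percentage growth was plotted against log10 concentration for each cell line. GI50, TGI and LC50 were taken from these dose-response curves.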

[3] = tested on: HOP-92; assay: Cytotoxicity against human HOP92 cells after 48 hrs by SRB assay; conditions: HOP-92, 48 h; summary of the method: as §2
[4] = tested on: DU-145; assay: Cytotoxicity against human DU145 cells after 48 hrs by SRB assay; conditions: DU-145, 48 h; summary of the method: as §2
[5] = tested on: HT-29; assay: Cytotoxicity against human HT-29 cells after 48 hrs by SRB assay; conditions: HT-29, 48 h; summary of the method: as §2
[6] = tested on: RXF 393; assay: Cytotoxicity against human RXF393 cells after 48 hrs by SRB assay; conditions: RXF 393, 48 h; summary of the method: as §1
[7] = tested on: SNB-75; assay: Cytotoxicity against human SNB75 cells after 48 hrs by SRB assay; conditions: SNB-75, 48 h
Summary of the method: (§3)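 NCI-60 five-dose study run by NCI DTP at 0.01, 0.1, 1, 10 and 100 µM. Percentage growth at each level was plotted against log10 concentration for each line, and GI50, TGI and LC50 were read from the dose-response curves.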

[8] = tested on: SW-620; assay: Cytotoxicity against human SW620 cells after 48 hrs by SRB assay; conditions: SW-620, 48 h; summary of the method: as §3
[9] = tested on: MDA-MB-231; assay: Cytotoxicity against human MDA-MB-231 cells after 48 hrs by SRB assay; conditions: MDA-MB-231, 48 h; summary of the method: as §1
[10] = tested on: NCI-H460; assay: Cytotoxicity against human NCI-H460 cells after 48 hrs by SRB assay; conditions: NCI-H460, 48 h; summary of the method: as §1
[11] = tested on: SN12C; assay: Cytotoxicity against human SN12C cells after 48 hrs by SRB assay; conditions: for CC50: read-out: LC50 (the source's name); summary of the method: as §1
[12] = tested on: PC-3; assay: Cytotoxicity against human PC3 cells after 48 hrs by SRB assay; conditions: PC-3, 48 h; summary of the method: as §1
[13] = tested on: CCRF-CEM; assay: Cytotoxicity against human CCRF-CEM cells after 48 hrs by SRB assay; summary of the method: as §2
[14] = Cytotoxicity against human renal cancer cells assessed as growth inhibition after 48 hrs by SRB assay; conditions: Cancer cell lines
Summary of the method: (§4)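 Values come from the NCI-60 five-dose panel (0.01–100 µM). The subpanel MID is the mean GI50 over the lines of that tumour subpanel. The selectivity ratio is the full-panel MID divided by the subpanel MID; 3–6 is rated moderate and >6 high.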

[15] = tested on: MCF7; assay: Cytotoxicity against human MCF7 cells after 48 hrs by SRB assay; conditions: MCF7, 48 h; summary of the method: as §2
[16] = Cytotoxicity against human prostate cancer cells assessed as growth inhibition after 48 hrs by SRB assay; conditions: Cancer cell lines; summary of the method: as §4
[17] = tested on: BT-549; assay: Cytotoxicity against human BT549 cells after 48 hrs by SRB assay; conditions: BT-549, 48 h; summary of the method: as §2
[18] = tested on: NCI-H322M; assay: Cytotoxicity against human NCI-H322M cells after 48 hrs by SRB assay; summary of the method: as §1
[19] = tested on: NCI/ADR-RES; assay: Cytotoxicity against human NCI/ADR-RES cells after 48 hrs by SRB assay; summary of the method: as §1
[20] = tested on: CAKI-1; assay: Cytotoxicity against human Caki1 cells after 48 hrs by SRB assay; conditions: CAKI-1, 48 h; summary of the method: as §2
[21] = tested on: M14; assay: Cytotoxicity against human M14 cells after 48 hrs by SRB assay; conditions: M14, 48 h; summary of the method: as §2
[22] = Cytotoxicity against human breast cancer cells assessed as growth inhibition after 48 hrs by SRB assay; conditions: Cancer cell lines; summary of the method: as §4
[23] = tested on: OVCAR-8; assay: Cytotoxicity against human OVCAR8 cells after 48 hrs by SRB assay; conditions: OVCAR-8, 48 h; for CC50: read-out: LC50 (the source's name); summary of the method: as §1
[24] = tested on: LOX IMVI; assay: Cytotoxicity against human LOXIMVI cells after 48 hrs by SRB assay; conditions: for CC50: read-out: LC50 (the source's name); summary of the method: as §2
[25] = tested on: MOLT-4; assay: Cytotoxicity against human MOLT4 cells after 48 hrs by SRB assay; conditions: MOLT-4, 48 h; summary of the method: as §1
[26] = tested on: U-251; assay: Cytotoxicity against human U251 cells after 48 hrs by SRB assay; conditions: U-251, 48 h; summary of the method: as §3
[27] = tested on: UACC-257; assay: Cytotoxicity against human UACC257 cells after 48 hrs by SRB assay; conditions: UACC-257, 48 h; summary of the method: as §3
[28] = tested on: MDA-MB-468; assay: Cytotoxicity against human MDA-MB-468 cells after 48 hrs by SRB assay; conditions: MDA-MB-468, 48 h; summary of the method: as §1
[29] = tested on: SR; assay: Cytotoxicity against human SR cells after 48 hrs by SRB assay; summary of the method: as §3
[30] = tested on: KM12; assay: Cytotoxicity against human KM12 cells after 48 hrs by SRB assay; conditions: KM12, 48 h; summary of the method: as §2

CC(C)Sc1cc2c(c3nsnc13)C(=O)c1ccccc1C2=O
GI50 [1]: 2.07 µM
LC50 [1]: 7.94 µM
TGI [1]: 4.05 µM
GI50 [2]: 2.75 µM
LC50 (concentration killing 50% of cells) [2]: 34.9 µM
TGI [2]: 8.14 µM
GI50 [3]: 0.32 µM
LC50 (concentration giving 50% net cell kill) [3]: 14.5 µM
TGI [3]: 2.18 µM
GI50 [4]: 1.45 µM
LC50 [4]: 26.4 µM
TGI [4]: 6.64 µM
GI50 [5]: 12.2 µM
LC50 [5]: 92.7 µM
TGI [5]: 33.6 µM
GI50 [6]: 1.77 µM
LC50 (concentration killing 50% of cells) [6]: 16.9 µM
TGI [6]: 4.83 µM
GI50 [7]: 0.52 µM
LC50 (concentration killing 50% of cells) [7]: 23.9 µM
TGI [7]: 3.95 µM
GI50 [8]: 0.43 µM
LC50 (50% lethal concentration) [8]: 11.7 µM
TGI [8]: 2.21 µM
GI50 [9]: 0.29 µM
LC50 (concentration killing 50% of cells) [9]: 4.9 µM
TGI [9]: 1.41 µM
GI50 [10]: 2.02 µM
LC50 (concentration killing 50% of cells) [10]: 40.5 µM
TGI [10]: 8.33 µM
GI50 [11]: 0.66 µM
TGI [11]: 2.41 µM
CC50 [11]: 7.09 µM
GI50 [12]: 0.25 µM
LC50 (concentration killing 50% of cells) [12]: 75.4 µM
TGI [12]: 1.38 µM
LC50 [13]: > 100 µM
TGI [13]: 0.58 µM
GI50 [14]: 1.58 µM
GI50 [15]: 1.71 µM
LC50 (concentration killing 50% of cells) [15]: 8.42 µM
TGI [15]: 3.8 µM
GI50 [16]: 0.85 µM
GI50 [17]: 2.19 µM
LC50 [17]: 29.8 µM
TGI [17]: 8.38 µM
GI50 [18]: 2.85 µM
LC50 (concentration causing 50% net cell kill) [18]: 38.7 µM
TGI [18]: 11 µM
GI50 [19]: 0.52 µM
LC50 (concentration killing 50% of cells) [19]: > 100 µM
TGI [19]: 3.2 µM
GI50 [20]: 0.59 µM
LC50 (concentration causing 50% net cell kill) [20]: 9.08 µM
TGI [20]: 2.59 µM
GI50 [21]: 1.54 µM
LC50 [21]: 6.53 µM
TGI [21]: 3.18 µM
GI50 [22]: 1.09 µM
GI50 [23]: 0.49 µM
TGI [23]: 2.37 µM
CC50 [23]: 9.85 µM
GI50 [24]: 0.34 µM
TGI [24]: 1.31 µM
CC50 [24]: 4.73 µM
GI50 [25]: 0.18 µM
LC50 [25]: > 100 µM
TGI [25]: 0.49 µM
GI50 [26]: 1.48 µM
LC50 [26]: 6.75 µM
TGI [26]: 3.16 µM
GI50 [27]: 0.57 µM
LC50 [27]: 4.47 µM
TGI [27]: 1.88 µM
GI50 [28]: 0.37 µM
LC50 [28]: 4.39 µM
TGI [28]: 1.42 µM
GI50 [29]: 0.31 µM
LC50 [29]: 7.46 µM
TGI [29]: 1.19 µM
GI50 [30]: 3.19 µM
LC50 (concentration killing 50% of cells) [30]: 41.1 µM
TGI [30]: 11.3 µM

O=C1c2ccccc2C(=O)c2c1cc(Sc1ccc(F)cc1F)c1nsnc21
GI50 [1]: 8.18 µM
LC50 [1]: 63.3 µM
TGI [1]: 24 µM
GI50 [2]: 1.85 µM
LC50 (concentration killing 50% of cells) [2]: 6.75 µM
TGI [2]: 3.53 µM
GI50 [3]: 2.03 µM
LC50 (concentration giving 50% net cell kill) [3]: 16.3 µM
TGI [3]: 5.01 µM
GI50 [4]: 6.3 µM
LC50 [4]: 45 µM
TGI [4]: 18.7 µM
GI50 [5]: 8.72 µM
LC50 [5]: > 100 µM
TGI [5]: 36.3 µM
GI50 [6]: 2.02 µM
LC50 (concentration killing 50% of cells) [6]: 6.67 µM
TGI [6]: 3.69 µM
GI50 [7]: 1.57 µM
LC50 (concentration killing 50% of cells) [7]: 13.1 µM
TGI [7]: 4.22 µM
GI50 [8]: 3.99 µM
LC50 (50% lethal concentration) [8]: 69.5 µM
TGI [8]: 16.3 µM
GI50 [9]: 1.2 µM
LC50 (concentration killing 50% of cells) [9]: 12.9 µM
TGI [9]: 3.61 µM
GI50 [10]: 25.9 µM
LC50 (concentration killing 50% of cells) [10]: > 100 µM
TGI [10]: > 100 µM
GI50 [11]: 1.64 µM
TGI [11]: 4.96 µM
CC50 [11]: 19.4 µM
GI50 [12]: 1.96 µM
LC50 (concentration killing 50% of cells) [12]: 85.7 µM
TGI [12]: 6.41 µM
GI50 [13]: 0.7 µM
LC50 [13]: 57.8 µM
TGI [13]: 6.35 µM
GI50 [14]: 2.53 µM
GI50 [15]: 1.31 µM
LC50 (concentration killing 50% of cells) [15]: 7.39 µM
TGI [15]: 3.11 µM
GI50 [16]: 4.13 µM
GI50 [17]: 3.99 µM
LC50 [17]: 43 µM
TGI [17]: 17.2 µM
GI50 [18]: 96.5 µM
LC50 (concentration causing 50% net cell kill) [18]: > 100 µM
TGI [18]: > 100 µM
GI50 [19]: 1.74 µM
LC50 (concentration killing 50% of cells) [19]: > 100 µM
TGI [19]: 4.59 µM
GI50 [20]: 2.51 µM
LC50 (concentration causing 50% net cell kill) [20]: > 100 µM
TGI [20]: 7.04 µM
GI50 [21]: 3.72 µM
LC50 [21]: 43 µM
TGI [21]: 15.8 µM
GI50 [22]: 1.77 µM
GI50 [23]: 1.58 µM
TGI [23]: 3.63 µM
CC50 [23]: 8.34 µM
GI50 [24]: 1.21 µM
TGI [24]: 2.64 µM
CC50 [24]: 5.77 µM
GI50 [25]: 1.11 µM
LC50 [25]: > 100 µM
TGI [25]: 5.46 µM
GI50 [26]: 1.9 µM
LC50 [26]: 9.94 µM
TGI [26]: 4.35 µM
GI50 [27]: 1.59 µM
LC50 [27]: 18 µM
TGI [27]: 4.64 µM
GI50 [28]: 0.45 µM
LC50 [28]: 4.19 µM
TGI [28]: 1.52 µM
GI50 [29]: 2.97 µM
LC50 [29]: 52.7 µM
TGI [29]: 9.06 µM
GI50 [30]: 9.91 µM
LC50 (concentration killing 50% of cells) [30]: > 100 µM
TGI [30]: 77.3 µM
